The target in experiment [1] is Cyclin-dependent kinase 2/cyclin E1 (Homo sapiens, UniProt P24941). Kind of experiment: Inhibition of CDK2/cyclin E (unknown origin) using histone 1 protein substrate incubated for 120 mins measured after 40 mins incubation under dark by ADP-glo based luminescence assay. Format: protein-complex assay. In outline:
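In-house ADP-Glo assay with 2 mM DMSO stocks. Kinases were CDK1/cyclin B at 1 nM, CDK2/cyclin E1 at 10 nM and CDK7/cyclin H/MAT1 at 40 nM. Substrate was histone 1 for CDK1 and CDK2, and a RNA pol II CTD peptide for CDK7. Compound at 8–10 concentrations, 1:3 serial, final DMSO 0.5%. Reactions ran 60–120 min at room temperature, then ADP-Glo reagent 40 min in the dark, then detection reagent 40 min, read by luminescence. Ki was derived from IC50 by Cheng-Prusoff.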
On the technique in general: ADP-Glo first removes unused ATP, then detects ADP through luciferase.

For the next experiment, the system named is THP-1. Kind of experiment: Antiproliferative activity against human THP-1 cells harboring wild type FLT3 assessed as reduction in cell viability after 72 hrs by resazurin assay. Format: functional. In outline:
(§1)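 Cells seeded and pre-incubated 24 h at 37 °C, 5% CO2, then given a five-fold dilution series of compound (from 10 mM DMSO stock) in medium, in triplicate. Resazurin added after 72 h exposure, 4 h in dark at 37 °C. Fluorescence read at 570/585 nm, normalised to DMSO vehicle. GI50 by non-linear regression; mean ± SD of at least two replicates.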
(In general: The colour change of resazurin is a common sign of viable cells or microbes.)

For another experiment, the system named is Jurkat. Kind of experiment: Antiproliferative activity against human Jurkat cells harboring FLT3 knockout gene assessed as reduction in cell viability after 72 hrs by resazurin assay. Format: functional. In outline: as §1
The test system of experiment [2] is MV4-11. Kind of experiment: Induction of apoptosis in human MV4-11 cells assessed as necrotic cells at 20 x GI50 concentration incubated for 24 hrs by annexin V-FITC and propidium iodide staining based flow cytometry (reference value: 0.75 %). Format: functional. (Flow cytometry measures light scatter and fluorescence of single cells or particles in a stream.)

In experiment [3] the test system is MV4-11. Kind of experiment: Induction of apoptosis in human MV4-11 cells assessed as late apoptotic cells at 20 x GI50 concentration incubated for 24 hrs by annexin V-FITC and propidium iodide staining based flow cytometry (reference value: 12.45 %). Format: functional.
In experiment [4] the test system is MV4-11. Kind of experiment: Induction of apoptosis in human MV4-11 cells assessed as necrotic cells at 1 x GI50 concentration incubated for 48 hrs by annexin V-FITC and propidium iodide staining based flow cytometry (reference value: 0.45 %). Format: functional.
The test system of experiment [5] is MV4-11. Kind of experiment: Induction of apoptosis in human MV4-11 cells assessed as viable cells at 1 x GI50 concentration incubated for 48 hrs by annexin V-FITC and propidium iodide staining based flow cytometry (reference value: 91.87 %). Format: functional.
The subject of experiment [6] is U-937. Kind of experiment: Induction of apoptosis in human U937 cells assessed as early apoptotic cells at 1 x GI50 concentration incubated for 24 hrs by annexin V-FITC and propidium iodide staining based flow cytometry (Rvb =1.81 %). Format: functional.
Experiment [7] relates to U-937. Kind of experiment: Induction of apoptosis in human U937 cells assessed as necrotic cells at 1 x GI50 concentration incubated for 24 hrs by annexin V-FITC and propidium iodide staining based flow cytometry (reference value: 1.10 %). Format: functional.
Experiment [8] deals with U-937. Kind of experiment: Induction of apoptosis in human U937 cells assessed as necrotic cells at 5 x GI50 concentration incubated for 24 hrs by annexin V-FITC and propidium iodide staining based flow cytometry (reference value: 1.10 %). Format: functional.
In experiment [9] the test system is U-937. Kind of experiment: Induction of apoptosis in human U937 cells assessed as necrotic cells at 10 x GI50 concentration incubated for 24 hrs by annexin V-FITC and propidium iodide staining based flow cytometry (reference value: 1.10 %). Format: functional.
Experiment [10] has as its target Receptor-type tyrosine-protein kinase FLT3 (Homo sapiens) (UniProt P36888). Kind of experiment: Inhibition of FLT3-mediated signalling pathway in human MV4-11 cells assessed as inhibition of STAT5 phosphorylation upto 20 x GI50 concentration incubated for 6 hrs by western blot analysis. Format: cell-based. In short, it runs like this:
(§2)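 Cells lysed in phosphate lysis buffer with protease inhibitors and protein quantified. Western blots probed phospho and total STAT5, AKT, ERK, S6RP and eIF4E, plus full-length and cleaved PARP and caspase-3, with β-actin as loading control. At least two independent experiments.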

For experiment [11] the target is unchanged. Kind of experiment: Inhibition of FLT3-mediated signalling pathway in human MV4-11 cells assessed as inhibition of S6RP phosphorylation upto 20 x GI50 concentration incubated for 6 hrs by western blot analysis. Format: cell-based. In short, it runs like this:
as §2

Experiment [12] has the same target. Kind of experiment: Inhibition of FLT3-mediated signalling pathway in human MV4-11 cells assessed as increase in cleaved PARP expression upto 20 x GI50 concentration incubated for 6 hrs by western blot analysis. Format: cell-based. In short, it runs like this:
as §2

The test system of experiment [13] is U-937. Kind of experiment: Induction of apoptosis in human U937 cells assessed as necrotic cells at 10 x GI50 concentration incubated for 48 hrs by annexin V-FITC staining based flow cytometry (reference value: 1.16 %). Format: functional.
Experiment [14] deals with U-937. Kind of experiment: Induction of apoptosis in human U937 cells assessed as early apoptotic cells at 20 x GI50 concentration incubated for 48 hrs by annexin V-FITC staining based flow cytometry (reference value: 2.78 %). Format: functional.
Experiment [15] concerns U-937. Kind of experiment: Induction of apoptosis in human U937 cells assessed as necrotic cells at 20 x GI50 concentration incubated for 48 hrs by annexin V-FITC staining based flow cytometry (reference value: 1.16 %). Format: functional.
The target in experiment [16] is Receptor-type tyrosine-protein kinase FLT3 (Homo sapiens) (UniProt P36888). Kind of experiment: Inhibition of FLT3-mediated signalling pathway in human U-937 cells assessed as inhibition of S6RP phosphorylation upto 20 x GI50 concentration incubated for 6 hrs by western blot analysis. Format: cell-based. In short, it runs like this:
as §2

From ChEMBL document CHEMBL4813946, “Discovery of novel 4-azaaryl-N-phenylpyrimidin-2-amine derivatives as potent and selective FLT3 inhibitors for acute myeloid leukaemia with FLT3 mutations” (Eur J Med Chem, 2021) come the findings set out here.

Active and inactive are the calls of the source. The calls are words filed in the database; no cut-off is given here.

Chain of Receptor-type tyrosine-protein kinase FLT3 (Homo sapiens) (P36888 whole entry): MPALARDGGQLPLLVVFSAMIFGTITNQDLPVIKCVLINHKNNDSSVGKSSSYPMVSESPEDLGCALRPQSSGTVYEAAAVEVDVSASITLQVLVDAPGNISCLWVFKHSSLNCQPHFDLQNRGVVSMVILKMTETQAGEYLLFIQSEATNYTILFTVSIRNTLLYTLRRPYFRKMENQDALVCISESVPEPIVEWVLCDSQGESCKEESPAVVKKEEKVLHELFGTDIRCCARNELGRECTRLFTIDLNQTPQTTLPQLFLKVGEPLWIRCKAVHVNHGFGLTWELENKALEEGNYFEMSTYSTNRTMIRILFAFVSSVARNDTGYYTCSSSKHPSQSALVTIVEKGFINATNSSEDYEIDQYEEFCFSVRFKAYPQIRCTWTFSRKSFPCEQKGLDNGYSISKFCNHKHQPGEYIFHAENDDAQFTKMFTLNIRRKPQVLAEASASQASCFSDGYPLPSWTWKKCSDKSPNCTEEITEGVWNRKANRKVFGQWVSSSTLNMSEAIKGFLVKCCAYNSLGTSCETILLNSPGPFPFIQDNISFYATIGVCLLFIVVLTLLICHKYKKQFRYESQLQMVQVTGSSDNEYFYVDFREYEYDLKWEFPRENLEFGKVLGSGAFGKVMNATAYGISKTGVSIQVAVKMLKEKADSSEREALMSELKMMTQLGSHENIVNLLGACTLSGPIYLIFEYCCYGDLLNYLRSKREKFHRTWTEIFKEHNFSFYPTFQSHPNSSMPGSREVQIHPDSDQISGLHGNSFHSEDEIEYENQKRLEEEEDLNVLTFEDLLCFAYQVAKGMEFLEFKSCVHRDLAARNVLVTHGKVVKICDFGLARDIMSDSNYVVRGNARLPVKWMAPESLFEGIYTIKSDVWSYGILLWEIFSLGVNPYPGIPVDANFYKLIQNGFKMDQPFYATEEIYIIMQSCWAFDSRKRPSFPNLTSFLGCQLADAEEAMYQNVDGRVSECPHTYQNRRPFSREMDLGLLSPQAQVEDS

Take `CC(=O)N1CCN(c2ccc(Nc3nccc(-c4cn(C)c5ncccc45)n3)cc2)CC1`: the Ki in [1] is greater than 5 µM. Also, the figures for the GI50 with THP-1 and in the experiment with Jurkat were 7.72 µM and greater than 10 µM, respectively. The Activity in the experiment on MV4-11 [2] is given as 20.95%; in the experiment on MV4-11 [3] it was 2.03%; with MV4-11 [4], 0.8%; in the experiment on MV4-11 [5], 89.25%; with U-937 [6], 2.41%; in the experiment on U-937 [7], 1.42%. Besides, the Activity came to 1.7% in the experiment with U-937 [8]; 1.4% with U-937 [9]; 1.57% in the experiment with U-937 [13]; 3.44% in the experiment with U-937 [14]; 1.73% with U-937 [15]. Also, the inhibition result in experiment [10], in [11] and in experiment [16] was “Active” throughout. The result in experiment [12] was Active.

As a reminder, the Ki is a dissociation constant, usually derived from enzyme kinetics or from competition with a known ligand. Low readings indicate higher affinity, high ones lower affinity. The GI50 is the concentration that inhibits growth by half.
